Experiments:
Format in all cases: functional
Rattus norvegicus [1] = test: Compound was tested for hypolipidemic activity in male Sprague-Dawley rats by measuring change in body weight after administration of 400 mg dose per kg of diet
Method in brief: (§1)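 Orotic acid liver-lipid model: groups of six male Sprague-Dawley rats unless noted. Test compound mixed into the orotic acid diet at the stated mg/kg diet. Diet and water ad libitum for 14 days, with growth and diet intake monitored. Impaired growth with normal intake was taken as toxicity. At sacrifice, liver homogenized in cold 0.63 M phosphate buffer, pH 7.4. Liver triglyceride and cholesterol reported as mg/g wet liver.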

Rattus norvegicus [2] = test: Compound was tested for hypolipidemic activity in male Sprague-Dawley rats by measuring change in body weight after administration of 600 mg dose per kg of diet; method in brief: as §1
Rattus norvegicus [3] = test: Compound was tested for hypolipidemic activity in male Sprague-Dawley rats by measuring change in body weight after administration of 100 mg dose per kg of diet; method in brief: as §1
Rattus norvegicus [4] = test: Compound was tested for hypolipidemic activity in male Sprague-Dawley rats by measuring change in body weight after administration of 200 mg dose per kg of diet; method in brief: as §1
Rattus norvegicus [5] = species on record: Rattus norvegicus; test: The concentration required to reduce liver cholesterol half-way from the average orotic acid level to the basal level
Method in brief: (§2)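 Dose-response testing in the 14-day orotic acid diet model, six male Sprague-Dawley rats per group. Midpoint dose (mg/kg diet) read from dose-response curves as the dietary level that brings liver cholesterol or triglyceride half-way between the orotic-acid-fed control and a basal control given no orotic acid.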

Rattus norvegicus [6] = test: Compound was tested for hypolipidemic activity in male Sprague-Dawley rats by measuring amount of liver triglyceride after administration of 100 mg dose per kg of diet; method in brief: as §1
Rattus norvegicus [7] = test: Compound was tested for hypolipidemic activity in male Sprague-Dawley rats by measuring amount of liver triglyceride after administration of 200 mg dose per kg of diet; method in brief: as §1
Rattus norvegicus [8] = test: Compound was tested for hypolipidemic activity in male Sprague-Dawley rats by measuring amount of liver triglyceride after administration of 600 mg dose per kg of diet; method in brief: as §1
Rattus norvegicus [9] = test: Compound was tested for hypolipidemic activity in male Sprague-Dawley rats by measuring amount of liver cholesterol after administration of 100 mg dose per kg of diet; method in brief: as §1
Rattus norvegicus [10] = test: Compound was tested for hypolipidemic activity in male Sprague-Dawley rats by measuring amount of liver cholesterol after administration of 200 mg dose per kg of diet; method in brief: as §1
Rattus norvegicus [11] = test: Compound was tested for hypolipidemic activity in male Sprague-Dawley rats by measuring amount of liver cholesterol after administration of 600 mg dose per kg of diet; method in brief: as §1
Rattus norvegicus [12] = test: Compound was tested for hypolipidemic activity in male Sprague-Dawley rats by measuring amount of liver cholesterol after administration of 400 mg dose per kg of diet; method in brief: as §1
Rattus norvegicus [13] = test: Compound was tested for hypolipidemic activity in male Sprague-Dawley rats by measuring amount of liver triglyceride after administration of 400 mg dose per kg of diet; method in brief: as §1
Rattus norvegicus [14] = species on record: Rattus norvegicus; test: The concentration required to reduce liver triglyceride half-way from the average orotic acid level to the basal level; method in brief: as §2
Rattus norvegicus [15] = species on record: Rattus norvegicus; test: The activity relative to DPTH in liver cholesterol
Method in brief: (§3)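 Relative activity is the midpoint dose from the orotic acid rat dose-response curves compared against DPTH, with DPTH set to 1.00. Calculated separately for liver cholesterol and for liver triglyceride.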

Rattus norvegicus [16] = species on record: Rattus norvegicus; test: The activity relative to DPTH in liver triglyceride; method in brief: as §3
Rattus norvegicus [17] = species on record: Rattus norvegicus; test: The activity relative to DPTH. […] in liver cholesterol.; method in brief: as §3
Rattus norvegicus [18] = species on record: Rattus norvegicus; test: The activity relative to DPTH. in liver triglyceride.; method in brief: as §3
Rattus norvegicus [19] = test: Compound was tested for hypolipidemic activity in male Sprague-Dawley rats by measuring change in body weight after administration of 750 mg dose per kg of diet; method in brief: as §1
Rattus norvegicus [20] = test: Compound was tested for hypolipidemic activity in male Sprague-Dawley rats by measuring amount of liver cholesterol after administration of 750 mg dose per kg of diet; method in brief: as §1
Rattus norvegicus [21] = test: Compound was tested for hypolipidemic activity in male Sprague-Dawley rats by measuring amount of liver triglyceride after administration of 750 mg dose per kg of diet; method in brief: as §1
Rattus norvegicus [22] = test: Compound was tested for hypolipidemic activity in male Sprague-Dawley rats by measuring change in body weight after administration of 770 mg dose per kg of diet; method in brief: as §1
Rattus norvegicus [23] = test: Compound was tested for hypolipidemic activity in male Sprague-Dawley rats by measuring amount of liver cholesterol after administration of 770 mg dose per kg of diet; method in brief: as §1
Rattus norvegicus [24] = test: Compound was tested for hypolipidemic activity in male Sprague-Dawley rats by measuring amount of liver triglyceride after administration of 770 mg dose per kg of diet; method in brief: as §1
Rattus norvegicus [25] = test: Compound was tested for hypolipidemic activity in male Sprague-Dawley rats by measuring change in body weight after administration of 729 mg dose per kg of diet; method in brief: as §1
Rattus norvegicus [26] = test: Compound was tested for hypolipidemic activity in male Sprague-Dawley rats by measuring amount of liver triglyceride after administration of 729 mg dose per kg of diet; method in brief: as §1
Rattus norvegicus [27] = test: Compound was tested for hypolipidemic activity in male Sprague-Dawley rats by measuring amount of liver cholesterol after administration of 729 mg dose per kg of diet; method in brief: as §1
Rattus norvegicus [28] = test: Compound was tested for hypolipidemic activity in male Sprague-Dawley rats by measuring change in body weight after administration of 735 mg dose per kg of diet; method in brief: as §1
Rattus norvegicus [29] = test: Compound was tested for hypolipidemic activity in male Sprague-Dawley rats by measuring amount of liver triglyceride after administration of 735 mg dose per kg of diet; method in brief: as §1
Rattus norvegicus [30] = test: Compound was tested for hypolipidemic activity in male Sprague-Dawley rats by measuring amount of liver cholesterol after administration of 735 mg dose per kg of diet; method in brief: as §1
Rattus norvegicus [31] = test: Compound was tested for hypolipidemic activity in male Sprague-Dawley rats by measuring change in body weight after administration of 635 mg dose per kg of diet; method in brief: as §1
Rattus norvegicus [32] = test: Compound was tested for hypolipidemic activity in male Sprague-Dawley rats by measuring amount of liver triglyceride after administration of 635 mg dose per kg of diet; method in brief: as §1
Rattus norvegicus [33] = test: Compound was tested for hypolipidemic activity in male Sprague-Dawley rats by measuring amount of liver cholesterol after administration of 635 mg dose per kg of diet; method in brief: as §1

O=C1NC(=S)NC1(c1ccccn1)c1ccccn1
Body weight change (Rattus norvegicus [1]): 203 g | Body weight change (Rattus norvegicus [2]): 132 g | Body weight change (Rattus norvegicus [3]): 180 g | Body weight change (Rattus norvegicus [4]): 181 g | Midpoint dose (Rattus norvegicus [5]): 180 mg/kg | Liver TG (Rattus norvegicus [6]): 100 mg/g | Liver TG (Rattus norvegicus [7]): 72 mg/g | Liver TG (Rattus norvegicus [8]): 16 mg/g | Liver cholesterol (Rattus norvegicus [9]): 17 mg/g | Liver cholesterol (Rattus norvegicus [10]): 10.3 mg/g | Liver cholesterol (Rattus norvegicus [11]): 3 mg/g | Liver cholesterol (Rattus norvegicus [12]): 2.8 mg/g | Liver TG (Rattus norvegicus [13]): 28 mg/g | Midpoint dose (Rattus norvegicus [14]): 235 mg/kg | Relative activity (Rattus norvegicus [15]): 1.33 | Relative activity (Rattus norvegicus [16]): 0.43

CCCCN1C(=O)C(c2ccccc2)(c2ccccc2)NC1=S
Body weight change (Rattus norvegicus [1]): 210 g | Body weight change (Rattus norvegicus [2]): 134 g | Body weight change (Rattus norvegicus [4]): 185 g | Cholesterol (Rattus norvegicus [17]): 0.71 | Cholesterol (Rattus norvegicus [5]): 340 mg kg-1 diet | Midpoint dose (Rattus norvegicus [5]): 340 mg/kg | Liver TG (Rattus norvegicus [7]): 97 mg/g | Liver TG (Rattus norvegicus [8]): 19 mg/g | Liver cholesterol (Rattus norvegicus [10]): 17.8 mg/g | Liver cholesterol (Rattus norvegicus [11]): 4.2 mg/g | Liver cholesterol (Rattus norvegicus [12]): 10.7 mg/g | Liver TG (Rattus norvegicus [13]): 70 mg/g | TG (Rattus norvegicus [18]): 0.22 | Midpoint dose (Rattus norvegicus [14]): 450 mg/kg | TG (Rattus norvegicus [14]): 450 mg kg-1 diet | Relative activity (Rattus norvegicus [15]): 0.71 | Relative activity (Rattus norvegicus [16]): 0.22

O=C1NC(=S)NC1(c1ccc(Cl)cc1)c1ccc(Cl)cc1
Body weight change (Rattus norvegicus [19]): 91 g | Liver cholesterol (Rattus norvegicus [20]): 13.2 mg/g | Liver TG (Rattus norvegicus [21]): 82 mg/g

O=C1N(c2ccccc2)C(=S)NC1(c1ccccc1)c1ccccc1
Body weight change (Rattus norvegicus [22]): 91 g | Liver cholesterol (Rattus norvegicus [23]): 8.6 mg/g | Liver TG (Rattus norvegicus [24]): 42 mg/g

CCCCN1C(=O)C(c2ccccn2)(c2ccccn2)NC1=S
Body weight change (Rattus norvegicus [25]): 140 g | Liver TG (Rattus norvegicus [26]): 85 mg/g | Liver cholesterol (Rattus norvegicus [27]): 12.2 mg/g

COc1ccc(C2(c3ccc(OC)cc3)NC(=S)NC2=O)cc1
Body weight change (Rattus norvegicus [28]): 135 g | Liver TG (Rattus norvegicus [29]): 82 mg/g | Liver cholesterol (Rattus norvegicus [30]): 21.6 mg/g

COc1ccc(C2(c3ccccc3)NC(=S)NC2=O)cc1 (racemic)
Body weight change (Rattus norvegicus [31]): 144 g | Liver TG (Rattus norvegicus [32]): 70 mg/g | Liver cholesterol (Rattus norvegicus [33]): 23.1 mg/g

O=C1NC(=S)NC1(c1ccccc1)c1ccc(O)cc1 (racemic)
Body weight change (Rattus norvegicus [31]): 130 g | Liver TG (Rattus norvegicus [32]): 48 mg/g | Liver cholesterol (Rattus norvegicus [33]): 9.1 mg/g

O=C1NC(=S)NC1(c1ccccc1)c1ccccc1 [THIOPHENYTOIN]
Body weight change (Rattus norvegicus [2]): 136 g | Midpoint dose (Rattus norvegicus [5]): 240 mg/kg | Liver TG (Rattus norvegicus [8]): 16 mg/g | Liver cholesterol (Rattus norvegicus [11]): 3 mg/g | Midpoint dose (Rattus norvegicus [14]): 100 mg/kg | Relative activity (Rattus norvegicus [15]): 1 | Relative activity (Rattus norvegicus [16]): 1

Source: ChEMBL document CHEMBL1123188, “5,5-Diaryl-2-thiohydantoins and 5,5-diaryl-N3-substituted-2-thiohydantoins as potential hypolipidemic agents” (1986)
